Measurements collected from several papers.
Compare with care: the assays were run in different laboratories.
Target: Myosin light chain kinase 2, skeletal/cardiac muscle (MYLK2, Homo sapiens, UniProt Q9H1R3)

Compound	assay	setting	endpoint	result
Cc1nn(C)cc1-c1nc2c(N3CCN(Cc4ccc(Cl)cc4)CC3)c(Cl)cnc2[nH]1	binding, competition with immobilised ligand	1 µM	remaining binding	61%
CC(C)(C)c1cc(C=C(C#N)C#N)cc(Br)c1O	enzyme activity, inhibitor	0.5 µM	remaining activity	99.3%
Nc1ncc(-c2nc(N3CCOCC3)nc(N3CCOCC3)n2)c(C(F)F)n1	binding, competition with immobilised ligand	10 µM	remaining binding	92%
Cn1cncc1[C@@](O)(COc1ccc(C#N)cc1-c1ccc(OC(F)(F)F)cc1)c1ccc(C#N)cc1	cell-free assay, competition with immobilised ligand	1 µM	remaining binding	100%
Cn1cc(-c2cc(F)cc(N3CCn4c(cc5c4CCCC5)C3=O)c2CO)cc(Nc2ccc(N3CCN(C4COC4)CC3)cn2)c1=O	enzyme activity, inhibitor	0.1 µM	inhibition	17%
COc1cc(Nc2ncc(F)c(Nc3ccc4c(n3)NC(=O)C(C)(C)O4)n2)cc(OC)c1OC	binding, competition with immobilised ligand	10 µM	inhibition	58%
Cn1cc(-c2cccc(N3CCc4c(sc5c4CC(C)(C)C5)C3=O)c2CO)cc(Nc2ccncn2)c1=O	enzyme activity, inhibitor	1 µM	inhibition	14%
O=c1[nH]c2ccccc2n1C1CCN(Cc2ccc(-c3[nH]c4cc5ncnc5cc4nc3-c3ccccc3)cc2)CC1	cell-free assay	0.5 µM	remaining signal	103%
COc1ncccc1-c1cnn2ccc(N3CCN(C(=O)OC(C)C)CC3)nc12	binding, competition with immobilised ligand	1 µM	remaining binding	89%
